# From ChEMBL document CHEMBL1135850, “P1 Phenethyl peptide boronic acid inhibitors of HCV NS3 protease” (Bioorg Med Chem Lett, 2002)
# Peptide text beside a SMILES is read from it. * marks the point of attachment. X3 = CC1(C)[C@@H]2C[C@H]3OB([C@H](CCc4cccc(C(F)(F)F)c4)N*)O[C@@]3(C)[C@H]1C2; X4 = CC1(C)[C@@H]2C[C@H]3OB([C@H](CCc4cccc(F)c4)N*)O[C@@]3(C)[C@H]1C2; X1 = CC1(C)[C@@H]2C[C@H]3OB([C@H](CCc4ccccc4F)N*)O[C@@]3(C)[C@H]1C2; X6 = CC1(C)[C@@H]2C[C@H]3OB([C@H](CCCc4ccccc4)N*)O[C@@]3(C)[C@H]1C2; X15 = CC1(C)[C@@H]2C[C@H]3OB([C@H](Cc4ccccc4)N*)O[C@@]3(C)[C@H]1C2; X12 = CC(C)CC[C@H](N*)B1O[C@@H]2C[C@@H]3C[C@@H](C3(C)C)[C@]2(C)O1; X9 = CC1(C)[C@@H]2C[C@H]3OB([C@@H](N*)c4ccccc4)O[C@@]3(C)[C@H]1C2; X11 = CCCCCC[C@H](N*)B1O[C@@H]2C[C@@H]3C[C@@H](C3(C)C)[C@]2(C)O1; X13 = CCCCC[C@H](N*)B1O[C@@H]2C[C@@H]3C[C@@H](C3(C)C)[C@]2(C)O1; X14 = CCCC[C@H](N*)B1O[C@@H]2C[C@@H]3C[C@@H](C3(C)C)[C@]2(C)O1
# Target: T1, Neutrophil elastase (Homo sapiens, UniProt P08246)
# T1 sequence (P08246 whole entry): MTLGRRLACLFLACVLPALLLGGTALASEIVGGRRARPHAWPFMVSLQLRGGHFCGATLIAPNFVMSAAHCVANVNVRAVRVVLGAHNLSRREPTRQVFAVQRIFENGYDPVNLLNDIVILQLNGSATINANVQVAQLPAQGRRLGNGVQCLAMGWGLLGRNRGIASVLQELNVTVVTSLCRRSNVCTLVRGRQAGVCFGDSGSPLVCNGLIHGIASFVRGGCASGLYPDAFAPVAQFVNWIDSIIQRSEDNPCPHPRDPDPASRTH
# Assay: Inhibitory concentration against Human leukocyte Elastase
# In short: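 Human neutrophil elastase (stock 1 mg/mL in PBS with 10% glycerol) with MeO-Suc-Ala-Ala-Pro-Val-p-nitroanilide substrate in PBS at room temperature, DMSO ≤2%. Inhibitors were tested as pinanediol esters. Substrate hydrolysis was followed at 405 nm to derive kinetic parameters.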
row,Structure (SMILES),IC50 [µM]
1,CC(C)[C@H](NC(=O)[C@H](CCC(=O)O)NC(=O)[C@@H](N)CC(=O)O)C(=O)N[C@H](C(=O)N1CCC[C@@H]1C(=O)N[C@@H](CCCCc1ccccc1)B1O[C@@H]2C[C@@H]3C[C@@H](C3(C)C)[C@]2(C)O1)C(C)C,0.4
2,CC(C)[C@H](NC(=O)[C@H](CCC(=O)O)NC(=O)[C@@H](N)CC(=O)O)C(=O)N[C@H](C(=O)N1CCC[C@@H]1C(=O)N[C@@H](CCc1ccccc1)B1O[C@@H]2C[C@@H]3C[C@@H](C3(C)C)[C@]2(C)O1)C(C)C,3.5
3,CC(C)C[C@H](NC(=O)[C@H]1CCCN1C(=O)[C@@H](NC(=O)[C@@H](NC(=O)[C@H](CCC(=O)O)NC(=O)[C@@H](N)CC(=O)O)C(C)C)C(C)C)B1O[C@@H]2C[C@@H]3C[C@@H](C3(C)C)[C@]2(C)O1,0.06
4,COc1ccc(CC[C@H](NC(=O)[C@H]2CCCN2C(=O)[C@@H](NC(=O)[C@@H](NC(=O)[C@H](CCC(=O)O)NC(=O)[C@@H](N)CC(=O)O)C(C)C)C(C)C)B2O[C@@H]3C[C@@H]4C[C@@H](C4(C)C)[C@]3(C)O2)cc1,0.56
5,CC(C)[C@H](NC(=O)[C@H](CCC(=O)O)NC(=O)[C@@H](N)CC(=O)O)C(=O)N[C@H](C(=O)N1CCC[C@@H]1C(=O)N[C@@H](CCc1ccc(O)cc1)B1O[C@@H]2C[C@@H]3C[C@@H](C3(C)C)[C@]2(C)O1)C(C)C,0.9
6,Cc1cccc(CC[C@H](NC(=O)[C@H]2CCCN2C(=O)[C@@H](NC(=O)[C@@H](NC(=O)[C@H](CCC(=O)O)NC(=O)[C@@H](N)CC(=O)O)C(C)C)C(C)C)B2O[C@@H]3C[C@@H]4C[C@@H](C4(C)C)[C@]3(C)O2)c1,5.7

# Target: NS3 (Hepatitis C virus, UniProt A3EZJ3)
# Assay: Binding affinity against Hepatitis C virus NS3 protease
# Design: species or system Hepacivirus hominis
# In short: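 Continuous fluorescence assay with 4 nM NS3 protease plus NS4A cofactor peptide, in 50 mM Tris pH 7.0, 5 mM DTT, 50% glycerol, 2% CHAPS. Serially diluted inhibitors, given as boronic acid pinanediol esters, were preincubated with enzyme for 15 min. The reaction was started with the FRET ester substrate Ac-DED(EDANS)EEAbuψ[COO]ASK(DABCYL)-NH2 at ambient temperature and read at excitation 360 nm, emission 530 nm.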
row,Structure (SMILES),Ki [µM]
1,CC(C)[C@H](NC(=O)[C@H](CCC(=O)O)NC(=O)[C@@H](N)CC(=O)O)C(=O)N[C@H](C(=O)N1CCC[C@H]1C(=O)N[C@@H](CCc1cccc(F)c1)B1O[C@@H]2C[C@@H]3C[C@@H](C3(C)C)[C@]2(C)O1)C(C)C (H-DEVVP-X4),0.009
2,CC(C)[C@H](NC(=O)[C@H](CCC(=O)O)NC(=O)[C@@H](N)CC(=O)O)C(=O)N[C@H](C(=O)N1CCC[C@H]1C(=O)N[C@H](B1O[C@@H]2C[C@@H]3C[C@@H](C3(C)C)[C@]2(C)O1)c1ccccc1)C(C)C (H-DEVVP-X9),0.9
3,CC(C)[C@H](NC(=O)[C@H](CCC(=O)O)NC(=O)[C@@H](N)CC(=O)O)C(=O)N[C@H](C(=O)N1CCC[C@H]1C(=O)N[C@@H](CCc1ccc(Oc2ccccc2)cc1)B1O[C@@H]2C[C@@H]3C[C@@H](C3(C)C)[C@]2(C)O1)C(C)C,0.003
4,CC(C)[C@H](NC(=O)[C@H](CCC(=O)O)NC(=O)[C@@H](N)CC(=O)O)C(=O)N[C@H](C(=O)N1CCC[C@H]1C(=O)N[C@@H](CCc1ccc(Cl)cc1)B1O[C@@H]2C[C@@H]3C[C@@H](C3(C)C)[C@]2(C)O1)C(C)C,0.002
5,CC(C)[C@H](NC(=O)[C@H](CCC(=O)O)NC(=O)[C@@H](N)CC(=O)O)C(=O)N[C@H](C(=O)N1CCC[C@H]1C(=O)N[C@@H](CCc1ccc(C(C)(C)C)cc1)B1O[C@@H]2C[C@@H]3C[C@@H](C3(C)C)[C@]2(C)O1)C(C)C,0.003
6,CC(C)[C@H](NC(=O)[C@H](CCC(=O)O)NC(=O)[C@@H](N)CC(=O)O)C(=O)N[C@H](C(=O)N1CCC[C@H]1C(=O)N[C@@H](CCc1ccccc1)B1O[C@@H]2C[C@@H]3C[C@@H](C3(C)C)[C@]2(C)O1)C(C)C,0.008
7,CC(C)[C@H](NC(=O)[C@H](CCC(=O)O)NC(=O)[C@@H](N)CC(=O)O)C(=O)N[C@H](C(=O)N1CCC[C@H]1C(=O)N[C@@H](Cc1ccccc1)B1O[C@@H]2C[C@@H]3C[C@@H](C3(C)C)[C@]2(C)O1)C(C)C (H-DEVVP-X15),0.5
8,CC(C)[C@H](NC(=O)[C@H](CCC(=O)O)NC(=O)[C@@H](N)CC(=O)O)C(=O)N[C@H](C(=O)N1CCC[C@H]1C(=O)N[C@@H](CCc1ccc(Br)cc1)B1O[C@@H]2C[C@@H]3C[C@@H](C3(C)C)[C@]2(C)O1)C(C)C,0.004
9,Cc1ccc(CC[C@H](NC(=O)[C@@H]2CCCN2C(=O)[C@@H](NC(=O)[C@@H](NC(=O)[C@H](CCC(=O)O)NC(=O)[C@@H](N)CC(=O)O)C(C)C)C(C)C)B2O[C@@H]3C[C@@H]4C[C@@H](C4(C)C)[C@]3(C)O2)cc1,0.017
10,COc1ccc(CC[C@H](NC(=O)[C@@H]2CCCN2C(=O)[C@@H](NC(=O)[C@@H](NC(=O)[C@H](CCC(=O)O)NC(=O)[C@@H](N)CC(=O)O)C(C)C)C(C)C)B2O[C@@H]3C[C@@H]4C[C@@H](C4(C)C)[C@]3(C)O2)cc1,0.003
11,CC(C)CCC[C@H](NC(=O)[C@@H]1CCCN1C(=O)[C@@H](NC(=O)[C@@H](NC(=O)[C@H](CCC(=O)O)NC(=O)[C@@H](N)CC(=O)O)C(C)C)C(C)C)B1O[C@@H]2C[C@@H]3C[C@@H](C3(C)C)[C@]2(C)O1,0.007
12,CC(C)[C@H](NC(=O)[C@H](CCC(=O)O)NC(=O)[C@@H](N)CC(=O)O)C(=O)N[C@H](C(=O)N1CCC[C@H]1C(=O)N[C@@H](CCc1ccc(-c2ccccc2)cc1)B1O[C@@H]2C[C@@H]3C[C@@H](C3(C)C)[C@]2(C)O1)C(C)C,0.007
13,CC(C)[C@H](NC(=O)[C@H](CCC(=O)O)NC(=O)[C@@H](N)CC(=O)O)C(=O)N[C@H](C(=O)N1CCC[C@H]1C(=O)N[C@@H](CCc1cccc(C(F)(F)F)c1)B1O[C@@H]2C[C@@H]3C[C@@H](C3(C)C)[C@]2(C)O1)C(C)C (H-DEVVP-X3),0.025
14,CCCCCC[C@H](NC(=O)[C@@H]1CCCN1C(=O)[C@@H](NC(=O)[C@@H](NC(=O)[C@H](CCC(=O)O)NC(=O)[C@@H](N)CC(=O)O)C(C)C)C(C)C)B1O[C@@H]2C[C@@H]3C[C@@H](C3(C)C)[C@]2(C)O1 (H-DEVVP-X11),0.013
15,CCCCC[C@H](NC(=O)[C@@H]1CCCN1C(=O)[C@@H](NC(=O)[C@@H](NC(=O)[C@H](CCC(=O)O)NC(=O)[C@@H](N)CC(=O)O)C(C)C)C(C)C)B1O[C@@H]2C[C@@H]3C[C@@H](C3(C)C)[C@]2(C)O1 (H-DEVVP-X13),0.012
16,CC[C@H](NC(=O)[C@@H]1CCCN1C(=O)[C@@H](NC(=O)[C@@H](NC(=O)[C@H](CCC(=O)O)NC(=O)[C@@H](N)CC(=O)O)C(C)C)C(C)C)B1O[C@@H]2C[C@@H]3C[C@@H](C3(C)C)[C@]2(C)O1,0.008
17,CC(C)CC[C@H](NC(=O)[C@@H]1CCCN1C(=O)[C@@H](NC(=O)[C@@H](NC(=O)[C@H](CCC(=O)O)NC(=O)[C@@H](N)CC(=O)O)C(C)C)C(C)C)B1O[C@@H]2C[C@@H]3C[C@@H](C3(C)C)[C@]2(C)O1 (H-DEVVP-X12),0.039
18,CC(C)[C@H](NC(=O)[C@H](CCC(=O)O)NC(=O)[C@@H](N)CC(=O)O)C(=O)N[C@H](C(=O)N1CCC[C@H]1C(=O)N[C@@H](CCc1ccc(O)cc1)B1O[C@@H]2C[C@@H]3C[C@@H](C3(C)C)[C@]2(C)O1)C(C)C,0.008
19,CC(C)[C@H](NC(=O)[C@H](CCC(=O)O)NC(=O)[C@@H](N)CC(=O)O)C(=O)N[C@H](C(=O)N1CCC[C@H]1C(=O)N[C@@H](CCCCc1ccccc1)B1O[C@@H]2C[C@@H]3C[C@@H](C3(C)C)[C@]2(C)O1)C(C)C,0.01
20,CCCC[C@H](NC(=O)[C@@H]1CCCN1C(=O)[C@@H](NC(=O)[C@@H](NC(=O)[C@H](CCC(=O)O)NC(=O)[C@@H](N)CC(=O)O)C(C)C)C(C)C)B1O[C@@H]2C[C@@H]3C[C@@H](C3(C)C)[C@]2(C)O1 (H-DEVVP-X14),0.011
21,Cc1cccc(CC[C@H](NC(=O)[C@@H]2CCCN2C(=O)[C@@H](NC(=O)[C@@H](NC(=O)[C@H](CCC(=O)O)NC(=O)[C@@H](N)CC(=O)O)C(C)C)C(C)C)B2O[C@@H]3C[C@@H]4C[C@@H](C4(C)C)[C@]3(C)O2)c1,0.034
22,CC(C)[C@H](NC(=O)[C@H](CCC(=O)O)NC(=O)[C@@H](N)CC(=O)O)C(=O)N[C@H](C(=O)N1CCC[C@H]1C(=O)N[C@@H](CCc1ccc(C2CCCCC2)cc1)B1O[C@@H]2C[C@@H]3C[C@@H](C3(C)C)[C@]2(C)O1)C(C)C,0.003
23,CC(C)[C@H](NC(=O)[C@H](CCC(=O)O)NC(=O)[C@@H](N)CC(=O)O)C(=O)N[C@H](C(=O)N1CCC[C@H]1C(=O)N[C@@H](CCCc1ccccc1)B1O[C@@H]2C[C@@H]3C[C@@H](C3(C)C)[C@]2(C)O1)C(C)C (H-DEVVP-X6),0.2
24,CC(C)c1ccc(CC[C@H](NC(=O)[C@@H]2CCCN2C(=O)[C@@H](NC(=O)[C@@H](NC(=O)[C@H](CCC(=O)O)NC(=O)[C@@H](N)CC(=O)O)C(C)C)C(C)C)B2O[C@@H]3C[C@@H]4C[C@@H](C4(C)C)[C@]3(C)O2)cc1,0.005
25,CC(C)[C@H](NC(=O)[C@H](CCC(=O)O)NC(=O)[C@@H](N)CC(=O)O)C(=O)N[C@H](C(=O)N1CCC[C@H]1C(=O)N[C@@H](CCc1ccc(F)cc1)B1O[C@@H]2C[C@@H]3C[C@@H](C3(C)C)[C@]2(C)O1)C(C)C,0.006
26,CC(C)C[C@H](NC(=O)[C@@H]1CCCN1C(=O)[C@@H](NC(=O)[C@@H](NC(=O)[C@H](CCC(=O)O)NC(=O)[C@@H](N)CC(=O)O)C(C)C)C(C)C)B1O[C@@H]2C[C@@H]3C[C@@H](C3(C)C)[C@]2(C)O1,0.008
27,CC(C)[C@H](NC(=O)[C@H](CCC(=O)O)NC(=O)[C@@H](N)CC(=O)O)C(=O)N[C@H](C(=O)N1CCC[C@H]1C(=O)N[C@@H](CCc1ccc(C(F)(F)F)cc1)B1O[C@@H]2C[C@@H]3C[C@@H](C3(C)C)[C@]2(C)O1)C(C)C,0.002
28,CC(C)[C@H](NC(=O)[C@H](CCC(=O)O)NC(=O)[C@@H](N)CC(=O)O)C(=O)N[C@H](C(=O)N1CCC[C@H]1C(=O)N[C@@H](CCc1ccccc1F)B1O[C@@H]2C[C@@H]3C[C@@H](C3(C)C)[C@]2(C)O1)C(C)C (H-DEVVP-X1),0.018
